Measured values published in ChEMBL document CHEMBL1135824, “Interaction of designed sulfated flavanoids with antithrombin: lessons on the design of organic activators” (J Med Chem, 2002).
Each block holds one compound with its values, some of them ahead of it.

Legend:
[1] = Non ionic interaction with plasma antithrombin at 25 degree Celsius in 20 mM sodium phosphate buffer at a pH 7.4; type: ADME, cell-free
[2] = biological target: Coagulation factor X (Homo sapiens) (UniProt P00742); test: Second order rate constant for antithrombin inhibition of factor Xa in the presence of activator determined
Chain of Coagulation factor X (Homo sapiens) (P00742 41-179 limits assumed): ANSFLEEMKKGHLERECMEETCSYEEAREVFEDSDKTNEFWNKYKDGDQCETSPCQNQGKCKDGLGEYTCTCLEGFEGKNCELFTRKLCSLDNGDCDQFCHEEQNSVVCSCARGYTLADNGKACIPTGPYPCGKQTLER
Chain of Coagulation factor X (Homo sapiens) (P00742 235-488 limits assumed): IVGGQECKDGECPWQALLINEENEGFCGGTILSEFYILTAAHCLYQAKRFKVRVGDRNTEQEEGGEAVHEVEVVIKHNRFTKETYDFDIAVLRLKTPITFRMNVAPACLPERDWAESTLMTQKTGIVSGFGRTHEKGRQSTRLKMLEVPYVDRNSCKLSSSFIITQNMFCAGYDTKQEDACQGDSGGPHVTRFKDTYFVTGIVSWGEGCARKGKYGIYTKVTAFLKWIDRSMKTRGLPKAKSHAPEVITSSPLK

[3] = Observed dissociation constant of interaction with plasma antithrombin at 25 degree Celsius in 20 mM sodium phosphate buffer at a pH 7.4; type: ADME, cell-free
Outline: (§1)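 Human plasma antithrombin (1 µM) with TNS (5 µM) was titrated with the sulfated flavanoid. Buffer was 20 mM sodium phosphate, 0.1 mM EDTA, 0.1% PEG 8000, at pH 6.0 (I 0.025) or 7.4 (I 0.035). Fluorescence decrease was read at 432 nm (excitation 330 nm). KD came from fitting to a quadratic equilibrium binding equation.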

[4] = Observed dissociation constant of interaction with plasma antithrombin at 25 degree Celsius in 20 mM sodium phosphate buffer at a pH 6.0; type: ADME, cell-free; outline: as §1
[5] = Non ionic interaction with plasma antithrombin at 25 degree Celsius in 20 mM sodium phosphate buffer at a pH 6.0; type: ADME, cell-free
[6] = Second order rate constant for antithrombin inhibition of factor Xa in the presence of activator determined
[7] = Dissociation constant of CS-Antithrombin interaction at 25 degree Celsius 20 mM sodium phosphate buffer at pH 6.0 at 4.5 uM; type: functional
Outline: (§2)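 Competitive titration of CS into plasma antithrombin–TNS complex with tetrasaccharide EFGH″ held at a fixed level, much above antithrombin. Competitor levels spanned 0.67–6.7 × its own antithrombin KD. Run at 25 °C in 20 mM sodium phosphate, 0.1 mM EDTA, 0.1% PEG 8000, pH 6.0, I 0.025. Read-out was the decrease in TNS fluorescence with rising CS. Antithrombin was freshly diluted from pH 7.4 stock.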

[8] = Dissociation constant of CS-Antithrombin interaction at 25 degree Celsius 20 mM sodium phosphate buffer at pH 6.0 at 20 uM; type: functional; outline: as §2
[9] = Dissociation constant of CS-Antithrombin interaction at 25 degree Celsius 20 mM sodium phosphate buffer at pH 6.0 at 3.0 uM; type: functional; outline: as §2
[10] = Effect (2 uM)on second-order rate constant that accelerated inhibition of factor Xa by antithrombin-CS (50 uM)complex
[11] = Effect (2 uM)on second-order rate constant that accelerated inhibition of factor Xa by antithrombin-CS (0 uM) complex
[12] = Effect (1 uM) on second-order rate constant that accelerated inhibition of factor Xa by antithrombin-CS (50 uM)complex
[13] = Dissociation constant of CS-Antithrombin interaction at 25 degree Celsius 20 mM sodium phosphate buffer at pH 6.0 at 10 uM; type: functional; outline: as §2
[14] = Effect (4 uM) on second-order rate constant that accelerated inhibition of factor Xa by antithrombin-CS (50 uM)complex
[15] = Dissociation constant of CS-Antithrombin interaction at 25 degree Celsius 20 mM sodium phosphate buffer at pH 6.0 at 0 uM; type: functional
[16] = Effect (4 uM) on second-order rate constant that accelerated inhibition of factor Xa by antithrombin-CS (0 uM) complex
[17] = Effect (1 uM) on observed rate constant that accelerated inhibition of factor Xa by antithrombin-CS (0 uM) complex
[18] = Dissociation constant of CS-Antithrombin interaction at 25 degree Celsius 20 mM sodium phosphate buffer at pH 6.0 at 30 uM; type: functional; outline: as §2
[19] = Effect (0 uM) on second-order rate constant that accelerated inhibition of factor Xa by antithrombin-CS (50 uM)complex

Kd [1]: 2200 µM
K ACT [2]: 6750 M⁻¹ s⁻¹
Kd [3]: 17.9 µM
Kd [4]: 3.5 µM
Kd [5]: 1000 µM
Compound: O=S(=O)(O)Oc1cc2c(c(OS(=O)(=O)O)c1)C[C@H](OS(=O)(=O)O)[C@@H](c1ccc(OS(=O)(=O)O)c(OS(=O)(=O)O)c1)O2

kACT [6]: 2770 M⁻¹ s⁻¹
Kd [4]: 26.1 µM
KD non ionic [5]: 470 µM
Compound: O=S(=O)(O)Oc1cc2c(c(OS(=O)(=O)O)c1)C[C@@H](OS(=O)(=O)O)[C@H](c1ccc(OS(=O)(=O)O)c(OS(=O)(=O)O)c1)O2 (racemic)

Kd [1]: 1100 µM
K ACT [2]: 3380 M⁻¹ s⁻¹
Kd [3]: 32.3 µM
Kd [4]: 10.7 µM
Kd [5]: 380 µM
Compound: O=S(=O)(O)Oc1cc2c(c(OS(=O)(=O)O)c1)C[C@@H](OS(=O)(=O)O)[C@@H](c1ccc(OS(=O)(=O)O)c(OS(=O)(=O)O)c1)O2

second-order rate constant [10]: 4700 M⁻¹ s⁻¹
second-order rate constant [11]: 3200 M⁻¹ s⁻¹
second-order rate constant [12]: 4300 M⁻¹ s⁻¹
second-order rate constant [14]: 7400 M⁻¹ s⁻¹
second-order rate constant [16]: 6400 M⁻¹ s⁻¹
second-order rate constant [17]: 2400 M⁻¹ s⁻¹
second-order rate constant [19]: 2000 M⁻¹ s⁻¹
Compound: CO[C@H]1O[C@H](COS(=O)(=O)O)[C@@H](O[C@H]2O[C@@H](C(=O)O)[C@@H](O[C@H]3O[C@H](COS(=O)(=O)O)[C@@H](O[C@H]4O[C@H](C(=O)O)C[C@H](O)[C@H]4O)[C@H](OS(=O)(=O)O)[C@H]3NS(=O)(=O)O)[C@H](O)[C@H]2OS(=O)(=O)O)[C@H](OS(=O)(=O)O)[C@H]1OS(=O)(=O)O
KCS, APP [7]: 3.5 µM
KCS, APP [8]: 3.2 µM
KCS, APP [9]: 4.8 µM
KCS, APP [13]: 3.1 µM
KCS, APP [15]: 3.5 µM
KCS, APP [18]: 2.1 µM
